This passage reports cytotoxicity results from ChEMBL document CHEMBL4513216, “Probing the Open Global Health Chemical Diversity Library for Multistage-Active Starting Points for Next-Generation Antimalarials” (ACS Infect Dis, 2020).

Each structure is given as a SMILES string.

A short description of the data set: Toxicity liver stage against HepG2, at 10uM. Further details: test concentration 10 uM, cell line HepG2-A16-CD81EGFP. The format is cell-based. The settings on record: human, HepG2-A16-CD81EGFP cells; read-out: INHIBITION
The gist of the method: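 Uninfected HepG2-A16-CD81EGFP cells, 3 × 10^3 per well, 1536-well, plated on prespotted compound at 10 μM final, parasite-free screening media added to match infected plates; puromycin 10 μM positive, DMSO 0.5% negative; run in parallel with 48 h PbLuc assay at 37 °C, 5% CO2; viability by CellTiter-Glo luminescence, normalized to controls.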
As for `CCNC(=O)c1nnc2ccc(N3CCOCC3)cc2n1`, the cytotoxicity at 10 µM worked out at 3.56%.

`CS(=O)(=O)N1CC(=O)N(CCCc2ccccc2)CC(O)C1` (stereo unspecified): the cytotoxicity at 10 µM is -7.99%.

On to `O=C(c1ccncc1F)N1CC[C@@H]2CN(c3ncccn3)CCO[C@@H]2C1`, for which the cytotoxicity at 10 µM was -77.2%.

Turning to `O=c1cc(CN2CCCC2)nc2n1CCCN(Cc1ccco1)C2`, the cytotoxicity at 10 µM was 4.01%.

Consider `Cc1cccc2nc(CN3CCCC3Cn3cncn3)cn12` (stereo unspecified), for which the cytotoxicity at 10 µM was -6.97%.

`O=C1CCCN1CCN1CCC(c2ccn[nH]2)CC1`: the cytotoxicity at 10 µM was 11.3%.

Regarding `CC(c1nc(C2CC2)no1)N(C)Cc1ccc2c(c1)OCCO2` (stereo unspecified), the cytotoxicity at 10 µM came out at 0.611%.

In the case of `O=C(NCC1Cn2nnc(-c3ccncc3)c2CO1)c1ccsc1` (stereo unspecified), the cytotoxicity at 10 µM was determined as 11.1%.

For the compound `O=C(CCn1cc(Cl)cn1)N1CCC2(CC1)[C@H](O)C[C@@H]2OCCO`, the cytotoxicity at 10 µM came to 19.6%.

For `CC(C)(C)C(=O)N1C[C@H](c2ccsc2)[C@H]2CN(C3CCCC3)CC[C@H]21`, the cytotoxicity at 10 µM turned out to be 2.33%.

Take `OC(CN1CCN(Cc2ccc(F)c(F)c2)CC1)C1CC1` (stereo unspecified): the cytotoxicity at 10 µM was -22.2%.

As for `Cc1cc(C(=O)N2CCCC2c2nc(O)cc(C(C)C)n2)on1` (stereo unspecified), the cytotoxicity at 10 µM was -3.42%.

Regarding `Cc1ccc(CN2CCc3onc(C(=O)NCCN(C)C)c3C2)o1`, the cytotoxicity at 10 µM was determined as 5.9%.

`CCc1ccc(C(=O)N2CCCCC2CNS(C)(=O)=O)o1` (stereo unspecified): the cytotoxicity at 10 µM is -0.95%.

Consider `O=c1c2ccc(Cl)cc2ncn1CCCN1CCCCC1CO` (stereo unspecified), for which the cytotoxicity at 10 µM is -2.4%.

With `CC(C)(C)c1cn2nc(N3CCC[C@@H]3CO)sc2n1`, the cytotoxicity at 10 µM worked out at 3.64%.

On to `Cn1ncc2c1CCCC2NCc1cnc(-c2ccccc2)nc1` (stereo unspecified), for which the cytotoxicity at 10 µM was -5.43%.

As to `Cc1cccc(C(=O)N(C)CC(=O)N2CCCC2)c1C`, the cytotoxicity at 10 µM is -0.291%.

As for `Cn1nccc1C(=O)N1CCC(c2nnsc2S(C)(=O)=O)CC1`, the cytotoxicity at 10 µM is -4.22%.

Consider `CCc1noc(CN(C)CCC(=O)Nc2ccccc2C#N)n1`, for which the cytotoxicity at 10 µM was 9.69%.

With `COc1ccc(CN2CC(O)CN(C(=O)C3CCC3)CC2=O)cc1` (stereo unspecified), the cytotoxicity at 10 µM is -12.8%.

For the compound `Cc1ccc(CNC(=O)C2CCN(C(=O)c3ccco3)CC2)n1C`, the cytotoxicity at 10 µM worked out at 2.46%.

As for `CC(NC(=O)NCc1ccoc1)c1ccc2c(c1)CCC(=O)N2` (stereo unspecified), the cytotoxicity at 10 µM is -1.12%.

Turning to `CCc1nc(C)ncc1C(=O)N1CCN(CC)c2ccccc21`, the cytotoxicity at 10 µM was -10.1%.

For `O=S(=O)(C1CC1)N1CCO[C@H]2[C@@H](Oc3ncccc3F)CC[C@@H]21`, the cytotoxicity at 10 µM came out at 1.67%.

On to `COC[C@]12COC[C@H]1CN(Cc1ccc3ccccc3n1)C2`, for which the cytotoxicity at 10 µM was found to be 11.9%.

For `O=C(CN1CCc2ccccc21)Nc1ccc(OC(F)F)cc1`, the cytotoxicity at 10 µM was determined as 16.8%.

With `c1ccc(-c2noc(CCCN3CCCC3Cn3cncn3)n2)cc1` (stereo unspecified), the cytotoxicity at 10 µM is -2.06%.

With `CCN(CC)CC[C@H]1CN(C(=O)CC(C)(C)C)CC[C@H]1CC(=O)O`, the cytotoxicity at 10 µM was -0.668%.

Take `O=C(NCc1cncc2c1CCN(Cc1ccoc1)C2)C1CC1`: the cytotoxicity at 10 µM is 4.03%.

For `COc1ccc(C(C(=O)O)N2CCC(O)(c3cccnc3)CC2)cc1Cl` (stereo unspecified), the cytotoxicity at 10 µM is 4.57%.

As to `Cc1noc(C2CCN(Cn3cc(Br)cn3)CC2)n1`, the cytotoxicity at 10 µM was determined as 0.277%.

In the case of `COc1ccc(CSc2nnc(N)n2C2CC2)cc1Cl`, the cytotoxicity at 10 µM was 0.00426%.

As to `COC1C[C@@H]2CN(C(=O)c3cc4ccc(F)cc4[nH]3)C[C@@H]2C1` (stereo partly specified), the cytotoxicity at 10 µM was 2.93%.

For `Cn1ccnc1CNC(=O)c1ccnc(C2CCNCC2)c1`, the cytotoxicity at 10 µM worked out at 5.8%.

For `O=C(CC1CC1)N1C[C@H]2CCN[C@H]2C1`, the cytotoxicity at 10 µM was found to be 5.75%.

With `CC(C)S(=O)(=O)NCc1cccnc1Oc1ccc(F)cc1F`, the cytotoxicity at 10 µM came to 5.98%.

`O=C(c1cnccn1)N1CCCC2(CCN(c3ncccn3)C2)C1` (stereo unspecified): the cytotoxicity at 10 µM is 5.61%.

With `CC(C)Cn1c2c(ccc1=O)CC(NC(=O)c1ccsc1)CC2` (stereo unspecified), the cytotoxicity at 10 µM was -109%.

Turning to `Cc1ccc(S(=O)(=O)c2ncccc2CN2CCCCC2)cc1`, the cytotoxicity at 10 µM was -47.6%.

With `CCn1cc2[nH]c(OC)c(CNC(=O)C3CCCN(C)C3)cc-2c1=O` (stereo unspecified), the cytotoxicity at 10 µM is 11.3%.

As to `Cn1ccc(C(=O)N2CCOC(c3ccccn3)C2)cc1=O` (stereo unspecified), the cytotoxicity at 10 µM was -31.4%.

`CS(=O)(=O)NCCCNC(=O)c1cccc(-n2cccc2)c1`: the cytotoxicity at 10 µM is -9.86%.

As to `COc1ccc(C2CCCN2S(=O)(=O)N(C)C)cc1` (stereo unspecified), the cytotoxicity at 10 µM amounted to 5.08%.

As to `CCCc1noc(CN2CCC(c3ccnn3CCO)CC2)n1`, the cytotoxicity at 10 µM was -19.9%.

In the case of `Cc1cc(C(=O)N2C[C@@H]3C(CN(C)CCCn4cccn4)[C@@H]3C2)c(C)o1` (stereo partly specified), the cytotoxicity at 10 µM is -55.4%.

For `Cn1ccc(C(=O)NCc2ccc(N3CCCCC3)nc2)cc1=O`, the cytotoxicity at 10 µM was -10.8%.

As to `CCS(=O)(=O)N1CCCC(c2nccn2Cc2cccnc2)C1` (stereo unspecified), the cytotoxicity at 10 µM was -2.78%.

`CCC(C)N(Cc1cnc(NCC(=O)O)nc1)Cc1ccsc1` (stereo unspecified): the cytotoxicity at 10 µM was 0.866%.

Turning to `CC(C)n1ccnc1CNC(=O)c1cccc(CCC(C)(C)O)c1`, the cytotoxicity at 10 µM is -36.4%.

Turning to `O=C(O)CC[C@@H]1CN(c2ccncc2)CC[C@@H]1N1CCOCC1`, the cytotoxicity at 10 µM amounted to 0.0482%.

Consider `COc1ccc(N2CCN(Cc3nc(CSC)no3)C(C)C2=O)cc1` (stereo unspecified), for which the cytotoxicity at 10 µM amounted to 3.28%.

For `c1ccc(CN2CCCC3(CCN(Cc4cccs4)C3)C2)nc1` (stereo unspecified), the cytotoxicity at 10 µM is -8.75%.

On to `CC(C)c1n[nH]c(C2CN(C(=O)COCC(F)(F)F)CCO2)n1` (stereo unspecified), for which the cytotoxicity at 10 µM is -10.3%.

As for `COc1cc(NC2CCN(C3CCS(=O)(=O)CC3)CC2)ncn1`, the cytotoxicity at 10 µM was determined as 1.64%.

Take `CN(C)C(=O)c1cccc(CN2CCOC(Cn3cncn3)C2)c1` (stereo unspecified): the cytotoxicity at 10 µM is -3.75%.

Take `CC(=O)N(Cc1ncc(C(C)C)o1)C1CCN(CC2CCC2)C1` (stereo unspecified): the cytotoxicity at 10 µM is -11.8%.

With `CC(=O)c1ccccc1-c1nc(CC2CCN(C)CC2)no1`, the cytotoxicity at 10 µM was -17.5%.

As for `Cc1cc(C)n(CC2(CNC(=O)C(c3ccccc3F)N(C)C)CC2)n1` (stereo unspecified), the cytotoxicity at 10 µM came out at 1.64%.

Regarding `Cc1nc(C2CCCN2CC(=O)NCCc2ccsc2)no1` (stereo unspecified), the cytotoxicity at 10 µM was -9.34%.

Turning to `Cc1ccc(CN2C[C@@H]3CN(C(=O)c4cccn4C)C[C@@H]3C2)cc1`, the cytotoxicity at 10 µM was -4.25%.

Regarding `CCCn1nc(-c2nc(Cc3ccc(OC)cc3)no2)ccc1=O`, the cytotoxicity at 10 µM was found to be 0.0197%.

With `O=C(NCc1ccco1)[C@H]1COC[C@H]2CN(Cc3ccccn3)C[C@H]21`, the cytotoxicity at 10 µM was -72.4%.

Turning to `Fc1ccc2c(c1)nc1n2[C@@H](CNCc2nccs2)COC1`, the cytotoxicity at 10 µM came to 1.07%.

For the compound `Cc1ccccc1N1CCCN(C(=O)CCc2nncn2C)CC1`, the cytotoxicity at 10 µM was found to be 3.82%.

`CC(C)CCC(C)NC(=O)CN1C=Nc2ccccc2S1(=O)=O` (stereo unspecified): the cytotoxicity at 10 µM was -1.64%.

`O=C(C1CC1)N1CC2(CCNCC2)C1`: the cytotoxicity at 10 µM is -0.832%.

Regarding `CC(C(=O)NC1CCN(C)CC1)n1nc(C(F)(F)F)c(Cl)c1C1CC1` (stereo unspecified), the cytotoxicity at 10 µM is -8.17%.

On to `Cc1cccc2c1CCN(c1cc(N3CCCC3CO)ncn1)C2` (stereo unspecified), for which the cytotoxicity at 10 µM is -3.44%.

In the case of `Cc1ncsc1CN1CCn2c(COc3cccnc3)cnc2C1C` (stereo unspecified), the cytotoxicity at 10 µM was found to be 9.16%.

With `O=C(CN1CCCS1(=O)=O)Nc1ccc(OC2CCCC2)c(Cl)c1`, the cytotoxicity at 10 µM was -8.87%.

For `Cc1ccccc1C1(CNC(=O)NCCc2nnc3n2CCC3)CC1`, the cytotoxicity at 10 µM stood at 2.48%.

As to `CN(C)CCN1CCCC12CCN(Cc1nccn1C)CC2`, the cytotoxicity at 10 µM was -99.1%.

With `O=C(NCC1CC1)[C@@H]1CCO[C@@H]2CCN(CCc3ccccc3)C[C@H]21`, the cytotoxicity at 10 µM was 1.14%.

Consider `Cc1cccc(Sc2nccn(C)c2=O)c1`, for which the cytotoxicity at 10 µM is 3.52%.

As for `Cc1cc(C)nc(NCCC(=O)NCCn2ccc3ccccc32)n1`, the cytotoxicity at 10 µM was -34.2%.

Take `CN(C)c1ccc(CCCNC(=O)Nc2ccc(C#N)cc2)cc1`: the cytotoxicity at 10 µM was -1.14%.

In the case of `Cc1ccc(C(=O)Nc2nn[nH]n2)s1`, the cytotoxicity at 10 µM was -0.246%.

Regarding `Nc1ncc(CN2CCC(CCC(=O)NC3CC3)CC2)cn1`, the cytotoxicity at 10 µM came out at 11.7%.

As for `N#Cc1csc(CN(CC(=O)N2CCCC2)CC2CCCO2)c1` (stereo unspecified), the cytotoxicity at 10 µM was -6.26%.

As to `CC(C)(C)CC(=O)N1CCC(c2nn(CCN)c3nccnc23)C1` (stereo unspecified), the cytotoxicity at 10 µM is -20.9%.

Regarding `COc1ccc(C(=O)N2C[C@@H](C(=O)O)[C@H](c3ccccc3)C2)c(O)c1`, the cytotoxicity at 10 µM was -2.14%.

In the case of `Fc1cccc(N2CCOC3(CCCN(c4cnccn4)C3)C2)c1` (stereo unspecified), the cytotoxicity at 10 µM was found to be 5.89%.

Turning to `O=C(O)c1nnn(-c2cccc(C(F)(F)F)c2)c1-c1ccncc1`, the cytotoxicity at 10 µM turned out to be 4.76%.

As for `COCC(O)CNc1ccc(C#N)cc1C(F)(F)F` (stereo unspecified), the cytotoxicity at 10 µM turned out to be 13.3%.

`Cc1ccc(CNC(=O)N2CCCC(NS(C)(=O)=O)C2)cc1` (stereo unspecified): the cytotoxicity at 10 µM amounted to 2.73%.

Consider `N#Cc1cccc(N2CCC(CO)(CCc3ccccc3)CC2)n1`, for which the cytotoxicity at 10 µM is -48%.

As to `CCN(CC)c1ccc(C(=O)N(C)Cc2c(C)noc2C)cn1`, the cytotoxicity at 10 µM is -5.38%.

Take `CCCn1nccc1-c1cnc(CC2CCN(C(C)=O)C2)cn1` (stereo unspecified): the cytotoxicity at 10 µM was -6.88%.

For the compound `CN1CCC2(Cc3ccccc3CN(C(=O)CCN)C2)C1` (stereo unspecified), the cytotoxicity at 10 µM came out at 0.17%.

Consider `O=C(CCc1cscn1)NS(=O)(=O)c1ccc2ccccc2c1`, for which the cytotoxicity at 10 µM is -13.1%.

For the compound `CC(C)c1nccn1C1CCCN(C(=O)c2cnc[nH]2)C1` (stereo unspecified), the cytotoxicity at 10 µM was -0.808%.

As for `COCC1c2c(cnn2CC2CCOCC2)CCN1Cc1ccoc1` (stereo unspecified), the cytotoxicity at 10 µM was -20%.

Regarding `O=C1CCCN1CCC1CCCCN1C(=O)c1ccc(SCCO)cc1` (stereo unspecified), the cytotoxicity at 10 µM is -43%.

On to `Cc1ccc(CSc2nc(N)cc(NCCC(=O)N3CCCC3)n2)cc1`, for which the cytotoxicity at 10 µM was found to be 1.87%.

Consider `Cc1nn(C)c(C)c1CNCc1cccnc1N1CCOCC1`, for which the cytotoxicity at 10 µM was -138%.
